Laboratory results from ChEMBL document CHEMBL3351270, “Curcumolide, a unique sesquiterpenoid with anti-inflammatory properties from Curcuma wenyujin” (Bioorg Med Chem Lett, 2015).
The source made the active and inactive calls. No cut-off for these calls is given here.

Experiments:
[1] = tested on: RAW264.7; assay: Antiinflammatory activity in mouse RAW264.7 cells assessed as inhibition of LPS-induced increase in TNF-alpha level at 10 uM incubated for 2 hrs prior to LPS challenge measured after 22 hrs by ELISA relative to control; type: functional
Procedure, shortened: (§1)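 RAW 264.7 macrophages pretreated 2 h with compound (0–20 µM) or 10 µM hydrocortisone as positive control, then exposed to LPS for a further 22 h. TNF-α, IL-1β and IL-6 in culture medium determined by ELISA. Means ± SEM from four independent experiments.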

[2] = tested on: RAW264.7; assay: Antiinflammatory activity in mouse RAW264.7 cells assessed as inhibition of LPS-induced increase in IL-6 level at 10 uM incubated for 2 hrs prior to LPS challenge measured after 22 hrs by ELISA relative to control; type: functional; procedure, shortened: as §1
[3] = tested on: RAW264.7; assay: Antiinflammatory activity in mouse RAW264.7 cells assessed as inhibition of LPS-induced increase in IL-1beta level at 10 uM incubated for 2 hrs prior to LPS challenge measured after 22 hrs by ELISA relative to control; type: functional; procedure, shortened: as §1
[4] = tested on: RAW264.7; assay: Antiinflammatory activity in mouse RAW264.7 cells assessed as inhibition of LPS-induced nitric oxide production at 10 uM incubated for 2 hrs prior to LPS challenge measured after 22 hrs relative to vehicle-treated control; type: functional
Procedure, shortened: (§2)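 Cells treated 2 h with compound (0–20 µM) or 10 µM hydrocortisone, followed by LPS for a further 22 h. NO production estimated as nitrite in culture medium by Griess reaction. Inhibition expressed as blocked ratio. Means ± SEM, four independent experiments.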

[5] = tested on: RAW264.7; assay: Cytotoxicity against mouse RAW264.7 cells assessed as cell viability at 0.01 to 100 uM after 24 hrs by MTT assay; type: cell-based; settings: raw264.7, 24 h
Procedure, shortened: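 Viability of RAW 264.7 cells measured by MTT after 24 h exposure to compound at 0.01–100 µM.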

[6] = tested on: RAW264.7; assay: Antiinflammatory activity in mouse RAW264.7 cells assessed as inhibition of LPS-induced increase in TNF-alpha level incubated for 2 hrs prior to LPS challenge measured after 22 hrs by ELISA; type: functional, cell-based; procedure, shortened: as §1
[7] = tested on: RAW264.7; assay: Antiinflammatory activity in mouse RAW264.7 cells assessed as inhibition of LPS-induced increase in IL-6 level incubated for 2 hrs prior to LPS challenge measured after 22 hrs by ELISA; type: functional, cell-based; procedure, shortened: as §1
[8] = tested on: RAW264.7; assay: Antiinflammatory activity in mouse RAW264.7 cells assessed as inhibition of LPS-induced increase in IL-1beta level incubated for 2 hrs prior to LPS challenge measured after 22 hrs by ELISA; type: functional, cell-based; procedure, shortened: as §1
[9] = tested on: RAW264.7; assay: Antiinflammatory activity in mouse RAW264.7 cells assessed as inhibition of LPS-induced increase in TNF-alpha level at 20 uM incubated for 2 hrs prior to LPS challenge measured after 22 hrs by ELISA relative to control; type: functional; procedure, shortened: as §1
[10] = tested on: RAW264.7; assay: Antiinflammatory activity in mouse RAW264.7 cells assessed as inhibition of LPS-induced increase in IL-6 level at 20 uM incubated for 2 hrs prior to LPS challenge measured after 22 hrs by ELISA relative to control; type: functional; procedure, shortened: as §1
[11] = tested on: RAW264.7; assay: Antiinflammatory activity in mouse RAW264.7 cells assessed as inhibition of LPS-induced increase in IL-1beta level at 20 uM incubated for 2 hrs prior to LPS challenge measured after 22 hrs by ELISA relative to control; type: functional; procedure, shortened: as §1
[12] = tested on: RAW264.7; assay: Antiinflammatory activity in mouse RAW264.7 cells assessed as inhibition of LPS-induced nitric oxide production incubated for 2 hrs prior to LPS challenge measured after 22 hrs relative to vehicle-treated control; type: functional, cell-based; procedure, shortened: as §2
[13] = tested on: RAW264.7; assay: Antiinflammatory activity in mouse RAW264.7 cells assessed as inhibition of LPS-induced nitric oxide production at 2 uM incubated for 2 hrs prior to LPS challenge measured after 22 hrs relative to vehicle-treated control; type: functional; procedure, shortened: as §2
[14] = tested on: RAW264.7; assay: Antiinflammatory activity in mouse RAW264.7 cells assessed as inhibition of LPS-induced nitric oxide production at 20 uM incubated for 2 hrs prior to LPS challenge measured after 22 hrs relative to vehicle-treated control; type: functional; procedure, shortened: as §2
[15] = tested on: RAW264.7; assay: Antiinflammatory activity in mouse RAW264.7 cells assessed as inhibition of LPS-induced ROS generation incubated for 2 hrs prior to LPS challenge measured after 22 hrs by spectrophotometry relative to vehicle-treated control; type: functional, cell-based
Procedure, shortened: (§3)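 Compound (0–20 µM) applied to RAW 264.7 cells for 2 h, then LPS added for a further 22 h. Cells harvested, loaded with 10 µM DCFH-DA for 20 min, washed twice with cold PBS. Intracellular ROS read as arbitrary fluorescence units. Means ± SEM, four independent experiments.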

[16] = tested on: RAW264.7; assay: Antiinflammatory activity in mouse RAW264.7 cells assessed as inhibition of LPS-induced ROS generation at 10 uM incubated for 2 hrs prior to LPS challenge measured after 22 hrs by spectrophotometry relative to vehicle-treated control; type: functional; procedure, shortened: as §3
[17] = tested on: RAW264.7; assay: Antiinflammatory activity in mouse RAW264.7 cells assessed as inhibition of LPS-induced ROS generation at 20 uM incubated for 2 hrs prior to LPS challenge measured after 22 hrs by spectrophotometry relative to vehicle-treated control; type: functional; procedure, shortened: as §3
[18] = biological target: Transcription factor p65 (Mus musculus) (UniProt Q04207); assay: Antiinflammatory activity in mouse RAW264.7 cells assessed as inhibition of LPS-induced NF-kappaB p65 subunit nuclear translocation at 20 uM incubated for 1 hr prior to LPS challenge measured after 30 mins by immunofluorescence assay relative to vehicle-treated control; type: cell-based
Procedure, shortened: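 Immunofluorescence: RAW 264.7 cells pretreated with 20 µM compound for 1 h, then LPS for 30 min. p65 subunit localization (cytoplasm vs nucleus) imaged by fluorescence microscopy.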

[19] = biological target: Transcription factor p65 (Mus musculus) (UniProt Q04207); assay: Antiinflammatory activity in mouse RAW264.7 cells assessed as inhibition of LPS-induced DNA binding activity of NF-kappaB p65 incubated for 1 hr prior to LPS challenge measured after 30 mins by ELISA relative to vehicle-treated control; type: cell-based
Procedure, shortened: (§4)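 RAW264.7 cells preincubated with compound (0–20 µM) for 1 h, then stimulated with LPS for 30 min. NF-κB p65 DNA-binding activity quantified by ELISA-based TransAM p65 transcription factor kit. Means ± SEM of three independent experiments. LPS given at 0.5 µg/mL.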

[20] = biological target: Transcription factor p65 (Mus musculus) (UniProt Q04207); assay: Antiinflammatory activity in mouse RAW264.7 cells assessed as inhibition of LPS-induced DNA binding activity of NF-kappaB p65 at 2 uM incubated for 1 hr prior to LPS challenge measured after 30 mins by ELISA relative to vehicle-treated control; type: cell-based; procedure, shortened: as §4
[21] = biological target: Transcription factor p65 (Mus musculus) (UniProt Q04207); assay: Antiinflammatory activity in mouse RAW264.7 cells assessed as inhibition of LPS-induced DNA binding activity of NF-kappaB p65 at 10 uM incubated for 1 hr prior to LPS challenge measured after 30 mins by ELISA relative to vehicle-treated control; type: cell-based; procedure, shortened: as §4
[22] = biological target: Transcription factor p65 (Mus musculus) (UniProt Q04207); assay: Antiinflammatory activity in mouse RAW264.7 cells assessed as inhibition of LPS-induced DNA binding activity of NF-kappaB p65 at 20 uM incubated for 1 hr prior to LPS challenge measured after 30 mins by ELISA relative to vehicle-treated control; type: cell-based; procedure, shortened: as §4

Transcription factor p65 (Mus musculus), sequence (Q04207 whole entry): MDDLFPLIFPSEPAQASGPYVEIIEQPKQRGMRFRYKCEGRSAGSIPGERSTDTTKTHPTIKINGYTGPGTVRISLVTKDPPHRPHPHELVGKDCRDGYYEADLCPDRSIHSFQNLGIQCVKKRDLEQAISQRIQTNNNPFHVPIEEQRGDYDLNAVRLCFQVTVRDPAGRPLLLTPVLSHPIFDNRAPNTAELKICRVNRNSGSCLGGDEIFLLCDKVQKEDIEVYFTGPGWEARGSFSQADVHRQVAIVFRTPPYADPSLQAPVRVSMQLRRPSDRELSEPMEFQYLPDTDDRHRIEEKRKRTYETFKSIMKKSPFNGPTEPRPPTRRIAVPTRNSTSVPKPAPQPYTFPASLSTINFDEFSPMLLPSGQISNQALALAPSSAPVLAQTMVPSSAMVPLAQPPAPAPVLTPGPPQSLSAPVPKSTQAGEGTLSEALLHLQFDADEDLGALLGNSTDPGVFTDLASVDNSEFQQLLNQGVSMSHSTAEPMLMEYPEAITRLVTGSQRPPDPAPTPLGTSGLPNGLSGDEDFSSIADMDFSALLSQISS

## C[C@]12CCC(=O)C=C1CC[C@@H]1[C@@H]2[C@@H](O)C[C@@]2(C)[C@H]1CC[C@]2(O)C(=O)CO
[1]
  inhibition: Active
[2]
  inhibition: Active
[3]
  inhibition: Active
[4]
  inhibition: Active

## CC1=C[C@]2(C(C)(C)O)C[C@]3(OC2=O)[C@@H](C)CC[C@@H]13
[5]
  Activity: Non-toxic
[6]
  inhibition: Dose-dependent effect
[7]
  inhibition: Dose-dependent effect
[8]
  inhibition: Dose-dependent effect
[1]
  inhibition at 10 µM: 37.6%
[2]
  inhibition at 10 µM: 37.3%
[3]
  inhibition at 10 µM: 27.9%
[9]
  inhibition at 20 µM: 55.4%
[10]
  inhibition at 20 µM: 78.3%
[11]
  inhibition at 20 µM: 68%
[12]
  inhibition: Dose-dependent effect
[13]
  inhibition at 2 µM: 25.1%
[4]
  inhibition at 10 µM: 53.9%
[14]
  inhibition at 20 µM: 71%
[15]
  inhibition: Dose-dependent effect
[16]
  inhibition at 10 µM: 57.9%
[17]
  inhibition at 20 µM: 82.3%
[18]
  inhibition: Active
[19]
  inhibition: Dose-dependent effect
[20]
  inhibition: 36.5%
[21]
  inhibition: 51.3%
[22]
  inhibition: 68%
